Data: ChEMBL document CHEMBL2331322, “Synthesis and antimicrobial activity of some new benzo and naphthonitrile derivatives” (2013)
≈ marks a conversion by molar mass, not a printed value.

Tests used:
Format in all cases: functional
Pseudomonas aeruginosa [1] = assay: Antimicrobial activity against Pseudomonas aeruginosa at 1 mg/mL after 24 hrs by agar disc diffusion method; conditions: read-out: DIZ
Outline: (§1)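 Sterile 5 mm filter paper disks were impregnated with test solution in DMF (1 mg/mL) and placed on agar plates seeded with the test organism, in triplicate. Bacteria were incubated at 37 °C for 24 h and fungi for […] (so in the source). The read-out was the average inhibition zone diameter around the disks, in mm.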

Escherichia coli [2] = assay: Antimicrobial activity against Escherichia coli at 1 mg/mL after 24 hrs by agar disc diffusion method; conditions: read-out: DIZ; outline: as §1
Bacillus subtilis [3] = assay: Antimicrobial activity against Bacillus subtilis after 24 hrs by microdilution susceptibility test
Outline: (§2)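 MIC was determined by broth microdilution, using Müller–Hinton broth for bacteria and Sabouraud liquid medium for fungi. Stocks were made in DMF and serially diluted twofold. Wells were inoculated at 10⁶ CFU/mL and plates incubated at 36 °C for 24–48 h, with controls included. Only compounds giving agar-diffusion zones >14 mm were tested.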

Pseudomonas aeruginosa [4] = assay: Antimicrobial activity against Pseudomonas aeruginosa after 24 hrs by microdilution susceptibility test; outline: as §2
Bacillus thuringiensis [5] = assay: Antimicrobial activity against Bacillus thuringiensis after 24 hrs by microdilution susceptibility test; outline: as §2
Bacillus thuringiensis [6] = assay: Antimicrobial activity against Bacillus thuringiensis at 1 mg/mL after 24 hrs by agar disc diffusion method; conditions: read-out: DIZ; outline: as §1
Fusarium oxysporum [7] = assay: Antimicrobial activity against Fusarium oxysporum after 48 hrs by microdilution susceptibility test; outline: as §2
Fusarium oxysporum [8] = assay: Antimicrobial activity against Fusarium oxysporum at 1 mg/mL after 48 hrs by agar disc diffusion method; conditions: read-out: DIZ; outline: as §1
Bacillus subtilis [9] = assay: Antimicrobial activity against Bacillus subtilis at 1 mg/mL after 24 hrs by agar disc diffusion method; conditions: read-out: DIZ; outline: as §1
Botrytis fabae [10] = assay: Antimicrobial activity against Botrytis fabae after 48 hrs by microdilution susceptibility test; outline: as §2
Escherichia coli [11] = assay: Antimicrobial activity against Escherichia coli after 24 hrs by microdilution susceptibility test; outline: as §2
Botrytis fabae [12] = assay: Antimicrobial activity against Botrytis fabae at 1 mg/mL […] by agar disc diffusion method; conditions: read-out: DIZ

Compound: N=c1[nH]c2nn(-c3ccc(Cl)cc3)nc2c2ccccc12
- zone of inhibition at 1000 µg/mL (Pseudomonas aeruginosa [1]): 19 mm
- zone of inhibition at 1000 µg/mL (Escherichia coli [2]): 15 mm
- MBC (Bacillus subtilis [3]): 200 µg/mL (≈ 676 µM)
- MIC (Bacillus subtilis [3]): 25 µg/mL (≈ 84.5 µM)
- MIC (Pseudomonas aeruginosa [4]): 50 µg/mL (≈ 169 µM)
- MIC (Bacillus thuringiensis [5]): 25 µg/mL (≈ 84.5 µM)
- zone of inhibition at 1000 µg/mL (Bacillus thuringiensis [6]): 38 mm
- MIC (Fusarium oxysporum [7]): 25 µg/mL (≈ 84.5 µM)
- zone of inhibition at 1000 µg/mL (Fusarium oxysporum [8]): 15 mm
- zone of inhibition at 1000 µg/mL (Bacillus subtilis [9]): 32 mm
- MIC (Botrytis fabae [10]): 50 µg/mL (≈ 169 µM)
- MBC (Escherichia coli [11]): 200 µg/mL (≈ 676 µM)
- MIC (Escherichia coli [11]): 50 µg/mL (≈ 169 µM)
- zone of inhibition at 1000 µg/mL (Botrytis fabae [12]): 15 mm

Compound: Cc1ccc(-n2nc3[nH]c(=N)c4ccccc4c3n2)cc1
- zone of inhibition at 1000 µg/mL (Pseudomonas aeruginosa [1]): 15 mm
- zone of inhibition at 1000 µg/mL (Escherichia coli [2]): 15 mm
- MBC (Bacillus subtilis [3]): 200 µg/mL (≈ 726 µM)
- MIC (Bacillus subtilis [3]): 50 µg/mL (≈ 182 µM)
- MIC (Pseudomonas aeruginosa [4]): 50 µg/mL (≈ 182 µM)
- MIC (Bacillus thuringiensis [5]): 50 µg/mL (≈ 182 µM)
- zone of inhibition at 1000 µg/mL (Bacillus thuringiensis [6]): 26 mm
- MIC (Fusarium oxysporum [7]): 50 µg/mL (≈ 182 µM)
- zone of inhibition at 1000 µg/mL (Fusarium oxysporum [8]): 19 mm
- zone of inhibition at 1000 µg/mL (Bacillus subtilis [9]): 30 mm
- MIC (Botrytis fabae [10]): 50 µg/mL (≈ 182 µM)
- MBC (Escherichia coli [11]): 200 µg/mL (≈ 726 µM)
- MIC (Escherichia coli [11]): 50 µg/mL (≈ 182 µM)
- zone of inhibition at 1000 µg/mL (Botrytis fabae [12]): 20 mm

Compound: COc1ccc(-n2nc3[nH]c(=N)c4ccccc4c3n2)cc1
- zone of inhibition at 1000 µg/mL (Pseudomonas aeruginosa [1]): 15 mm
- zone of inhibition at 1000 µg/mL (Escherichia coli [2]): 19 mm
- MBC (Bacillus subtilis [3]): 200 µg/mL (≈ 687 µM)
- MIC (Bacillus subtilis [3]): 50 µg/mL (≈ 172 µM)
- MIC (Pseudomonas aeruginosa [4]): 50 µg/mL (≈ 172 µM)
- MIC (Bacillus thuringiensis [5]): 50 µg/mL (≈ 172 µM)
- zone of inhibition at 1000 µg/mL (Bacillus thuringiensis [6]): 35 mm
- MIC (Fusarium oxysporum [7]): 25 µg/mL (≈ 85.8 µM)
- zone of inhibition at 1000 µg/mL (Fusarium oxysporum [8]): 19 mm
- zone of inhibition at 1000 µg/mL (Bacillus subtilis [9]): 33 mm
- MIC (Botrytis fabae [10]): 25 µg/mL (≈ 85.8 µM)
- MBC (Escherichia coli [11]): 200 µg/mL (≈ 687 µM)
- MIC (Escherichia coli [11]): 50 µg/mL (≈ 172 µM)
- zone of inhibition at 1000 µg/mL (Botrytis fabae [12]): 15 mm

Compound: N=c1[nH]c2nn(-c3ccc([N+](=O)[O-])cc3)nc2c2ccccc12
- zone of inhibition at 1000 µg/mL (Pseudomonas aeruginosa [1]): 15 mm
- zone of inhibition at 1000 µg/mL (Escherichia coli [2]): 26 mm
- MBC (Bacillus subtilis [3]): 200 µg/mL (≈ 653 µM)
- MIC (Bacillus subtilis [3]): 50 µg/mL (≈ 163 µM)
- MIC (Pseudomonas aeruginosa [4]): 50 µg/mL (≈ 163 µM)
- MIC (Bacillus thuringiensis [5]): 50 µg/mL (≈ 163 µM)
- zone of inhibition at 1000 µg/mL (Bacillus thuringiensis [6]): 38 mm
- MIC (Fusarium oxysporum [7]): 25 µg/mL (≈ 81.6 µM)
- zone of inhibition at 1000 µg/mL (Fusarium oxysporum [8]): 15 mm
- zone of inhibition at 1000 µg/mL (Bacillus subtilis [9]): 38 mm
- MIC (Botrytis fabae [10]): 25 µg/mL (≈ 81.6 µM)
- MBC (Escherichia coli [11]): 200 µg/mL (≈ 653 µM)
- MIC (Escherichia coli [11]): 25 µg/mL (≈ 81.6 µM)
- zone of inhibition at 1000 µg/mL (Botrytis fabae [12]): 16 mm

Compound: N#CC1c2ccccc2C(=N)C(C#N)(C#N)C1c1ccc(Cl)cc1 (stereo not given)
- zone of inhibition at 1000 µg/mL (Pseudomonas aeruginosa [1]): 31 mm
- zone of inhibition at 1000 µg/mL (Escherichia coli [2]): 33 mm
- MBC (Bacillus subtilis [3]): 200 µg/mL (≈ 605 µM)
- MIC (Bacillus subtilis [3]): 50 µg/mL (≈ 151 µM)
- MIC (Pseudomonas aeruginosa [4]): 100 µg/mL (≈ 302 µM)
- MIC (Bacillus thuringiensis [5]): 50 µg/mL (≈ 151 µM)
- zone of inhibition at 1000 µg/mL (Bacillus thuringiensis [6]): 33 mm
- MIC (Fusarium oxysporum [7]): 50 µg/mL (≈ 151 µM)
- zone of inhibition at 1000 µg/mL (Fusarium oxysporum [8]): 20 mm
- zone of inhibition at 1000 µg/mL (Bacillus subtilis [9]): 20 mm
- MIC (Botrytis fabae [10]): 50 µg/mL (≈ 151 µM)
- MBC (Escherichia coli [11]): 200 µg/mL (≈ 605 µM)
- MIC (Escherichia coli [11]): 100 µg/mL (≈ 302 µM)
- zone of inhibition at 1000 µg/mL (Botrytis fabae [12]): 26 mm

Compound: COc1ccc(C2C(C#N)c3ccccc3C(=N)C2(C#N)C#N)cc1 (stereo not given)
- zone of inhibition at 1000 µg/mL (Pseudomonas aeruginosa [1]): 26 mm
- zone of inhibition at 1000 µg/mL (Escherichia coli [2]): 31 mm
- MBC (Bacillus subtilis [3]): 200 µg/mL (≈ 613 µM)
- MIC (Bacillus subtilis [3]): 100 µg/mL (≈ 306 µM)
- MIC (Pseudomonas aeruginosa [4]): 100 µg/mL (≈ 306 µM)
- MIC (Bacillus thuringiensis [5]): 100 µg/mL (≈ 306 µM)
- zone of inhibition at 1000 µg/mL (Bacillus thuringiensis [6]): 18 mm
- MIC (Fusarium oxysporum [7]): 50 µg/mL (≈ 153 µM)
- zone of inhibition at 1000 µg/mL (Fusarium oxysporum [8]): 19 mm
- zone of inhibition at 1000 µg/mL (Bacillus subtilis [9]): 15 mm
- MIC (Botrytis fabae [10]): 100 µg/mL (≈ 306 µM)
- MBC (Escherichia coli [11]): 200 µg/mL (≈ 613 µM)
- MIC (Escherichia coli [11]): 100 µg/mL (≈ 306 µM)
- zone of inhibition at 1000 µg/mL (Botrytis fabae [12]): 20 mm

Compound: COc1cc(-c2c(C#N)c(N)c3ccccc3c2C#N)cc(OC)c1OC
- zone of inhibition at 1000 µg/mL (Pseudomonas aeruginosa [1]): 32 mm
- zone of inhibition at 1000 µg/mL (Escherichia coli [2]): 35 mm
- MBC (Bacillus subtilis [3]): 200 µg/mL (≈ 557 µM)
- MIC (Bacillus subtilis [3]): 50 µg/mL (≈ 139 µM)
- MIC (Pseudomonas aeruginosa [4]): 100 µg/mL (≈ 278 µM)
- MIC (Bacillus thuringiensis [5]): 50 µg/mL (≈ 139 µM)
- zone of inhibition at 1000 µg/mL (Bacillus thuringiensis [6]): 35 mm
- MIC (Fusarium oxysporum [7]): 50 µg/mL (≈ 139 µM)
- zone of inhibition at 1000 µg/mL (Fusarium oxysporum [8]): 33 mm
- zone of inhibition at 1000 µg/mL (Bacillus subtilis [9]): 26 mm
- MIC (Botrytis fabae [10]): 50 µg/mL (≈ 139 µM)
- MBC (Escherichia coli [11]): 200 µg/mL (≈ 557 µM)
- MIC (Escherichia coli [11]): 100 µg/mL (≈ 278 µM)
- zone of inhibition at 1000 µg/mL (Botrytis fabae [12]): 28 mm

Compound: N#C/C(=C\c1ccc(Cl)cc1)c1ccccc1C#N
- zone of inhibition at 1000 µg/mL (Pseudomonas aeruginosa [1]): 20 mm
- zone of inhibition at 1000 µg/mL (Escherichia coli [2]): 15 mm
- MBC (Bacillus subtilis [3]): 200 µg/mL (≈ 756 µM)
- MIC (Bacillus subtilis [3]): 50 µg/mL (≈ 189 µM)
- MIC (Pseudomonas aeruginosa [4]): 100 µg/mL (≈ 378 µM)
- MIC (Bacillus thuringiensis [5]): 50 µg/mL (≈ 189 µM)
- zone of inhibition at 1000 µg/mL (Bacillus thuringiensis [6]): 20 mm
- MIC (Fusarium oxysporum [7]): 100 µg/mL (≈ 378 µM)
- zone of inhibition at 1000 µg/mL (Fusarium oxysporum [8]): 15 mm
- zone of inhibition at 1000 µg/mL (Bacillus subtilis [9]): 21 mm
- MIC (Botrytis fabae [10]): 100 µg/mL (≈ 378 µM)
- MBC (Escherichia coli [11]): 200 µg/mL (≈ 756 µM)
- MIC (Escherichia coli [11]): 100 µg/mL (≈ 378 µM)
- zone of inhibition at 1000 µg/mL (Botrytis fabae [12]): 26 mm

Compound: COc1ccc(/C=C(\C#N)c2ccccc2C#N)cc1
- zone of inhibition at 1000 µg/mL (Pseudomonas aeruginosa [1]): 26 mm
- zone of inhibition at 1000 µg/mL (Escherichia coli [2]): 19 mm
- MBC (Bacillus subtilis [3]): 100 µg/mL (≈ 384 µM)
- MIC (Bacillus subtilis [3]): 100 µg/mL (≈ 384 µM)
- MIC (Pseudomonas aeruginosa [4]): 100 µg/mL (≈ 384 µM)
- MIC (Bacillus thuringiensis [5]): 100 µg/mL (≈ 384 µM)
- zone of inhibition at 1000 µg/mL (Bacillus thuringiensis [6]): 18 mm
- MIC (Fusarium oxysporum [7]): 50 µg/mL (≈ 192 µM)
- zone of inhibition at 1000 µg/mL (Fusarium oxysporum [8]): 20 mm
- zone of inhibition at 1000 µg/mL (Bacillus subtilis [9]): 26 mm
- MIC (Botrytis fabae [10]): 100 µg/mL (≈ 384 µM)
- MBC (Escherichia coli [11]): 200 µg/mL (≈ 768 µM)
- MIC (Escherichia coli [11]): 100 µg/mL (≈ 384 µM)
- zone of inhibition at 1000 µg/mL (Botrytis fabae [12]): 25 mm

Compound: COc1cc(/C=C(\C#N)c2ccccc2C#N)cc(OC)c1OC
- zone of inhibition at 1000 µg/mL (Pseudomonas aeruginosa [1]): 18 mm
- zone of inhibition at 1000 µg/mL (Escherichia coli [2]): 16 mm
- MBC (Bacillus subtilis [3]): 200 µg/mL (≈ 624 µM)
- MIC (Bacillus subtilis [3]): 100 µg/mL (≈ 312 µM)
- MIC (Pseudomonas aeruginosa [4]): 100 µg/mL (≈ 312 µM)
- MIC (Bacillus thuringiensis [5]): 100 µg/mL (≈ 312 µM)
- zone of inhibition at 1000 µg/mL (Bacillus thuringiensis [6]): 15 mm
- MIC (Fusarium oxysporum [7]): 100 µg/mL (≈ 312 µM)
- zone of inhibition at 1000 µg/mL (Fusarium oxysporum [8]): 19 mm
- zone of inhibition at 1000 µg/mL (Bacillus subtilis [9]): 20 mm
- MIC (Botrytis fabae [10]): 100 µg/mL (≈ 312 µM)
- MBC (Escherichia coli [11]): 200 µg/mL (≈ 624 µM)
- MIC (Escherichia coli [11]): 100 µg/mL (≈ 312 µM)
- zone of inhibition at 1000 µg/mL (Botrytis fabae [12]): 20 mm
